One assay concerns Candida tropicalis. The assay is described as follows: In vitro antifungal activity against Candida tropicalis 8001 by agar dilution method using Sabouraud Dextrose agar. The format is functional. The method in brief:
(§1)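 Agar dilution on Sabouraud Dextrose agar. MIC taken as the lowest concentration that inhibits visible growth.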
For orientation: In agar dilution the substance is mixed into plates at graded concentrations.

The subject of assay [1] is Meyerozyma guilliermondii. The assay is described as follows: In vitro antifungal activity against Candida guilliermondii FP587 by agar dilution method using Sabouraud Dextrose agar. The format is functional. The method in brief:
as §1

For assay [2], the species on record is Mus musculus. The assay is described as follows: Ability to hemolyze ICR mouse RBCs at 1 mg/mL using microtiter red blood cell hemolysis assay.
For assay [3], the system named is Candida albicans. The assay is described as follows: In vitro antifungal activity against Candida albicans FP579 by agar dilution method using Sabouraud Dextrose agar. The format is functional. In a few lines: as §1
The next assay concerns Candida parapsilosis. The assay is described as follows: In vitro antifungal activity against Candida parapsilosis 15001 by agar dilution method using Sabouraud Dextrose agar. The assay is classed as functional. The note with it: Lodderomyces parapsilosis. The method in brief:
as §1

In assay [4] the test system is Candida albicans. The experiment in a line: In vitro Antifungal activity against Candida albicans FP633 by agar dilution method using Sabouraud Dextrose agar. The assay is classed as functional. The method in brief: as §1
The test system of assay [5] is Mus musculus. The experiment in a line: Compound was evaluated in vivo for antifungal activity and efficacy in disseminated murine candidiasis was determined. The format is functional.
In assay [6] the test system is Candida albicans. The experiment in a line: In vitro antifungal activity against Candida albicans FP633 by agar dilution method using Sabouraud Dextrose agar. The assay is classed as functional. In a few lines: as §1
Assay [7] relates to Candida albicans. The assay is described as follows: Compound was evaluated in vivo for antifungal activity and efficacy in disseminated murine candidiasis caused by candida albicans FP633. The format is functional.
Setting [8] is: Candida tropicalis, read-out: MIC.

Converted amounts (≈) assume the structure as drawn. Numbered stars: 1 amine (or outer) side, 2 acyl side, 3 side chain; on linkers, the order of the positions; unused ones are H or OH. Bridge positions count the residues as written; N and C are the ends. Square brackets hold non-standard residues; d marks the D form. Peptide text beside a SMILES is read from it. Gln(3R-OH) = NC(=O)C[C@@H](O)[C@H](N)C(=O)O; X1 = CCCCCCCCCCCCC[C@H](CC(=O)[*:1])O[*:2]; Pro(3S-OH) = O=C(O)[C@H]1NCC[C@@H]1O; d(aThr) = C[C@@H](O)[C@@H](N)C(=O)O; Hyp = O=C(O)[C@@H]1C[C@@H](O)CN1; Orn = NCCC[C@H](N)C(=O)O

By MIC is commonly meant the smallest concentration in the dilution series that meets the test's criterion for growth inhibition. With `CCCCCCCCCCCCC[C@@H]1CC(=O)N[C@@H]([C@@H](C)O)C(=O)N[C@H](C)C(=O)N[C@@H](Cc2ccc(O)c(NC(=O)CCN)c2)C(=O)N[C@@H](C(C)C)C(=O)N2C[C@H](O)C[C@H]2C(=O)N[C@@H]([C@@H](C)O)C(=O)N[C@@H]([C@@H](C)O)C(=O)N2CC[C@H](O)[C@H]2C(=O)N[C@@H]([C@H](O)CC(N)=O)C(=O)NCC(=O)N[C@@H]([C@@H](C)O)C(=O)N[C@@H](CCCN)C(=O)O1`, the minimal inhibitory concentration (MIC) in the assay with Candida tropicalis stood at 1.56 µg/mL (≈ 0.963 µM); with Candida tropicalis (setting [8]), 1.56 µg/mL (≈ 0.963 µM); in assay [1] it was 0.78 µg/mL (≈ 0.482 µM); in the assay on Candida albicans [3], 1.56 µg/mL (≈ 0.963 µM); against Candida parapsilosis it was 0.78 µg/mL (≈ 0.482 µM); against Candida albicans [4], 0.78 µg/mL (≈ 0.482 µM). In the assay filed under Mus musculus [2], this compound gave a Hemolytic activity of 49%.

Usually ED50 stands for the dose at which the effect has come halfway, by size or by number of responders. Higher therefore signals a need for a large dose. Regarding `CCCCCCCCCCCCC[C@H](CC(=O)N[C@@H](C(=O)N[C@H](C)C(=O)N[C@@H](Cc1ccc(O)c([N+](=O)[O-])c1)C(=O)N[C@H](C(=O)N1C[C@H](O)C[C@H]1C(=O)N[C@@H](C(=O)N[C@H](C(=O)N1CC[C@H](O)[C@H]1C(=O)N[C@H](C(=O)NCC(=O)N[C@@H](C(N)=O)[C@@H](C)O)[C@H](O)CC(N)=O)[C@@H](C)O)[C@@H](C)O)C(C)C)[C@@H](C)O)OC(=O)[C@@H](C)CCCN`, the MIC stood at 0.78 µg/mL (≈ 0.489 µM) in the assay on Candida tropicalis; 0.78 µg/mL (≈ 0.489 µM) in the assay on Candida tropicalis (setting [8]); 0.78 µg/mL (≈ 0.489 µM) in assay [1]; 0.78 µg/mL (≈ 0.489 µM) with Candida albicans [3]; 0.78 µg/mL (≈ 0.489 µM) in the assay with Candida parapsilosis; 0.39 µg/mL (≈ 0.245 µM) against Candida albicans [4]. The compound also returned an ED50 in the assay on Mus musculus [5] of 0.45 mg/kg. Further, the Hemolytic activity in the assay listed under Mus musculus [2] is given as 100%.

`CCCCCCCCCCCCC[C@H](CC(=O)N[C@@H](C(=O)N[C@H](C)C(=O)N[C@@H](Cc1ccc(O)cc1)C(=O)N[C@H](C(=O)N1C[C@H](O)C[C@H]1C(=O)N[C@@H](C(=O)N[C@H](C(=O)N1CC[C@H](O)[C@H]1C(=O)N[C@H](C(=O)NCC(=O)N[C@@H](C(N)=O)[C@@H](C)O)[C@H](O)CC(N)=O)[C@@H](C)O)[C@@H](C)O)C(C)C)[C@@H](C)O)OC(=O)[C@@H](C)CCCNC(C)=O`: the minimum inhibitory concentration (MIC) came out at 1.56 µg/mL (≈ 0.98 µM) with Candida tropicalis; 1.56 µg/mL (≈ 0.98 µM) in the assay on Candida tropicalis (setting [8]); 0.78 µg/mL (≈ 0.49 µM) in [1]; 0.78 µg/mL (≈ 0.49 µM) with Candida albicans [3]; 1.56 µg/mL (≈ 0.98 µM) against Candida parapsilosis; 0.39 µg/mL (≈ 0.245 µM) against Candida albicans [4]. Further, the Hemolytic activity in the assay filed under Mus musculus [2] came to 5%.

For the compound `CCCCCCCCCCCCC[C@H](CC(=O)N[C@@H](C(=O)N[C@H](C)C(=O)N[C@@H](Cc1ccc(O)c(NC(=O)CCN)c1)C(=O)N[C@H](C(=O)N1C[C@H](O)C[C@H]1C(=O)N[C@@H](C(=O)N[C@H](C(=O)N1CC[C@H](O)[C@H]1C(=O)N[C@H](C(=O)NCC(=O)N[C@@H](C(N)=O)[C@@H](C)O)[C@H](O)CC(N)=O)[C@@H](C)O)[C@@H](C)O)C(C)C)[C@@H](C)O)OC(=O)[C@@H](C)CCCNC(C)=O.Cl`, the MIC (in the assay on Candida tropicalis; with Candida tropicalis (setting [8]); in assay [1]; with Candida albicans [3]; in the assay on Candida parapsilosis; against Candida albicans [4]) was 1.56 µg/mL throughout. Besides, the Hemolytic activity in the assay filed under Mus musculus [2] was determined as 23%.

As for `CCCCCCCCCCCCC[C@@H]1CC(=O)N[C@H]([C@@H](C)O)C(=O)N[C@H](C)C(=O)N[C@@H](Cc2ccc(O)cc2)C(=O)N[C@@H](C(C)C)C(=O)N2C[C@H](O)C[C@H]2C(=O)N[C@H]([C@@H](C)O)C(=O)N[C@@H]([C@@H](C)O)C(=O)N2CC[C@H](O)[C@H]2C(=O)N[C@@H]([C@H](O)CC(N)=O)C(=O)NCC(=O)N[C@H]([C@@H](C)O)C(=O)N[C@@H](CCCN)C(=O)O1` [FR-901469] ([d(aThr)][dA]YV[Hyp][d(aThr)]T[Pro(3S-OH)][Gln(3R-OH)]G[d(aThr)][Orn]; linker N-C via X1), the MIC (in the assay on Candida tropicalis; in the assay on Candida tropicalis (setting [8]); in assay [1]; in the assay on Candida albicans [6]; in the assay with Candida albicans [3]; against Candida parapsilosis) was 0.39 µg/mL (≈ 0.254 µM) throughout. The compound further gave an ED50 with Candida albicans [7] of 0.88 mg/kg. In addition, the Hemolytic activity in the assay listed under Mus musculus [2] is recorded as 100%.

The values are drawn from ChEMBL document CHEMBL1134139, “Synthesis and biological activity of novel macrocyclic antifungals. modification of the tyrosine moiety of the lipopeptidolactone FR901469” (2001).
